Assay results: ChEMBL document CHEMBL4043125, “Design, synthesis, and pharmacological evaluation of a novel series of hormone sensitive lipase inhibitor” (Bioorg Med Chem, 2017)
In brackets after ≈: the same amount, converted by molar mass. Activity calls are given as the source filed them. The calls are words filed in the database; no cut-off is given here.

Tests used:
Hormone-sensitive lipase [1] = target: T1, Hormone-sensitive lipase (Rattus norvegicus, UniProt P15304); assay: Inhibition of HSL in rat adipocytes assessed as reduction in lipolysis by measuring glycerol concentration incubated for 30 mins by spectrophotometric analysis; format: cell-based
T1 sequence (P15304 whole entry): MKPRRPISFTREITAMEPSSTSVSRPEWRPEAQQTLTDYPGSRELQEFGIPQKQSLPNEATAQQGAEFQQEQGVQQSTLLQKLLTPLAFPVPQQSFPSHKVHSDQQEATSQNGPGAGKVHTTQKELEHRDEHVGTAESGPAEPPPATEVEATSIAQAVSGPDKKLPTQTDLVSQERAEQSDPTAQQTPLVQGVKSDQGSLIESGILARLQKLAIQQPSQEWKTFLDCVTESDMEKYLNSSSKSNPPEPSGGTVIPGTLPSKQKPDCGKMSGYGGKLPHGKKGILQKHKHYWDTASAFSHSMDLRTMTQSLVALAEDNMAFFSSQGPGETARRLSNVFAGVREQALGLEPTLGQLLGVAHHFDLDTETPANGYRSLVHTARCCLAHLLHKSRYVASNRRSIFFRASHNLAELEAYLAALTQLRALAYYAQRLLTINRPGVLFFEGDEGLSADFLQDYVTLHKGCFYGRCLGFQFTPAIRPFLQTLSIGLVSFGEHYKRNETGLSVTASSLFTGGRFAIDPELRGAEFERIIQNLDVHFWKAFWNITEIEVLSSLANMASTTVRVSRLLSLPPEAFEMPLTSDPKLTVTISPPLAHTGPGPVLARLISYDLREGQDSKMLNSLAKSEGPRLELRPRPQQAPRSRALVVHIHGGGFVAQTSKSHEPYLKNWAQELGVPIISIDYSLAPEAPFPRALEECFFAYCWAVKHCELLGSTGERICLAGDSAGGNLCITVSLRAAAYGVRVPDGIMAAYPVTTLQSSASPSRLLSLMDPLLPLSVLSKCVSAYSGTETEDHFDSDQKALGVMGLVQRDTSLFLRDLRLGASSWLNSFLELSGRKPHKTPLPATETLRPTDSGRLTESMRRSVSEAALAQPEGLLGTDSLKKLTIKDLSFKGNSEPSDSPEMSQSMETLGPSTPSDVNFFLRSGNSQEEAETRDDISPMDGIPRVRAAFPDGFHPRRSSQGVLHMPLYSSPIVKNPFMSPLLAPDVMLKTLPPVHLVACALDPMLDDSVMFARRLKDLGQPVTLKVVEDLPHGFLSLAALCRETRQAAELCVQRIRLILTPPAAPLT
Method in brief: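 Rat subcutaneous white adipocytes, differentiated 7 days, washed in lipolysis buffer (pH 7.0, with glucose, HEPES, adenosine, 1% BSA). Compound dilutions in DMSO added, 30 min at 37°C, 5% CO2. Supernatant glycerol measured with a free glycerol kit at 540 nm. Triplicate; IC50 from nonlinear curve fitting.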

[2] = 1-octanol/phosphate buffered saline distribution coefficient, log D of the compound at 200 uM at pH 7.4 after 30 mins by shake flask based HPLC/LC-MS analysis; format: physicochemical
Method in brief: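 Shake-flask LogD: PBS and 1-octanol pre-saturated by shaking and standing overnight. Compound at 200 μM in either phase, equal volume of the other added, shaken 30 min at room temperature, centrifuged 2100 g 5 min. Both phases quantified by HPLC and LC-MS. LogD7.4 = log(octanol peak area/PBS peak area).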

[3] = Aqueous solubility of the compound in Japanese pharmacopoeia first fluid at pH 1.2 after 4 hrs by HPLC/UV analysis; format: physicochemical
Method in brief: (§1)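 Solubility: DMSO sample solution freeze-dried. Residue stirred at 1700 rpm for 4 h in JP first fluid (pH 1.2), JP second fluid (pH 6.8) or FaSSIF. Filtered, filtrate diluted in DMSO, quantified by HPLC-UV against a per-sample calibration curve.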

[4] = Aqueous solubility of the compound in Japanese pharmacopoeia second fluid at pH 6.8 after 4 hrs by HPLC/UV analysis; format: physicochemical; method in brief: as §1
[5] = Aqueous solubility of the compound in FaSSIF after 4 hrs by HPLC/UV analysis; format: physicochemical; method in brief: as §1
[6] = target: Acetylcholinesterase (Homo sapiens) (UniProt P22303); assay: Inhibition of AChE (unknown origin) at 10 uM using acetylthiocholine iodide as substrate preincubated for 10 mins followed by substrate addition measured after 15 mins by spectrophotometric analysis relative to control
Sequence of Acetylcholinesterase (Homo sapiens) (P22303 whole entry): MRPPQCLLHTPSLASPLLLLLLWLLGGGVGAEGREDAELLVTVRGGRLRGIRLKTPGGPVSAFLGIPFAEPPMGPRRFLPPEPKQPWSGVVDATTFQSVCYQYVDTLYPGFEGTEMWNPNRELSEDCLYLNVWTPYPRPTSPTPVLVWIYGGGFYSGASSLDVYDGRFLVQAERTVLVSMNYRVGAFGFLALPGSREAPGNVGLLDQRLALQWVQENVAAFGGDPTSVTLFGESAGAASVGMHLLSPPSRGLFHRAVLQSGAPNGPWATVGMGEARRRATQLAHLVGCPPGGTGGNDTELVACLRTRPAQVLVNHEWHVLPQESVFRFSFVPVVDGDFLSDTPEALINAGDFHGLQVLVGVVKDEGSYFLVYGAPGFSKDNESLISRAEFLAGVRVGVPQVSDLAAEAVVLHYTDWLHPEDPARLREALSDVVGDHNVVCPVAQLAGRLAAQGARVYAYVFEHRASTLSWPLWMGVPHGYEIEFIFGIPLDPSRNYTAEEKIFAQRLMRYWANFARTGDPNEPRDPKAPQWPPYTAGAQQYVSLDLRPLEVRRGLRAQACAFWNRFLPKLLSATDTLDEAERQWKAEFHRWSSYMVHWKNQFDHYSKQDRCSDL
Method in brief: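 Enzyme (100 U/mL) preincubated with inhibitor 10 min at room temperature, then mixed with 0.1 M potassium phosphate-HCl pH 8.0, acetylthiocholin iodide (final 500 μM) and DTNB; incubated 15 min at 37°C with shaking. Absorbance at 405 nm read at 0 and 15 min. Tested at 1, 10 and 100 μM.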

[7] = target: Cholinesterase (Homo sapiens) (UniProt P06276); assay: Inhibition of BuChE (unknown origin) at 10 uM using S-butyrylthiocholin iodide as substrate preincubated for 10 mins followed by substrate addition measured after 15 mins by spectrophotometric analysis relative to control
Sequence of Cholinesterase (Homo sapiens) (P06276 whole entry): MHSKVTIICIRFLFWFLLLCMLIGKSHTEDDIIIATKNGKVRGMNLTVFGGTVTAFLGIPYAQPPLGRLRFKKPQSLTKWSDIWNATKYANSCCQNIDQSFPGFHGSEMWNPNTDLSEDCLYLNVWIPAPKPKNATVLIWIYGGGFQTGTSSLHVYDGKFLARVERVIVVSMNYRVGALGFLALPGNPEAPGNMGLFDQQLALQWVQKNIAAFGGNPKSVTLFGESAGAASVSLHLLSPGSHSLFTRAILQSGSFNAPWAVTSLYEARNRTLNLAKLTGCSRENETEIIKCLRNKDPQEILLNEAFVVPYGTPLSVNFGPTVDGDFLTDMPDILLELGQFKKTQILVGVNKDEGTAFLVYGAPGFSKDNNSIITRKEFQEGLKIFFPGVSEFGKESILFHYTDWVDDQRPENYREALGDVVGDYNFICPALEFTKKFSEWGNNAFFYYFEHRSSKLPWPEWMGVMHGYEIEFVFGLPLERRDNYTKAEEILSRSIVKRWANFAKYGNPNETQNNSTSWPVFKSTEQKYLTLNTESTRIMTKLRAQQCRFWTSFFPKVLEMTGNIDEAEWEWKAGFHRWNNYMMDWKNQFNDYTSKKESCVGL
Method in brief: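 Enzyme (100 U/mL) preincubated with inhibitor 10 min at room temperature, then mixed with 0.1 M potassium phosphate-HCl pH 8.0, S-butyrylthiocholin iodide (final 1000 μM) and DTNB; incubated 15 min at 37°C with shaking. Absorbance at 405 nm read at 0 and 15 min. Tested at 1, 10 and 100 μM.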

Rattus norvegicus [8] = assay: Antilipolytic activity in Wistar rat assessed as reduction in plasma glycerol AUC (0 to 7 hrs) at 10 mg/kg, po by spectrophotometric analysis; format: functional, organism-based
Method in brief: (§2)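 Male Wistar rats, 8 weeks, fasted overnight. Dosed orally in 0.5% (w/v) methylcellulose, with vehicle controls (n = 4) and treated groups (n = 3). Tail-vein EDTA blood taken pre-dose and at 0.5, 1, 3, 5, 7 h. Plasma glycerol read with a free glycerol kit. Reduction in glycerol AUC0–7h versus vehicle expressed relative to a reference inhibitor group; mean ± SEM.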

Hormone-sensitive lipase [9] = target: T2, Hormone-sensitive lipase (Homo sapiens, UniProt Q05469); assay: Inhibition of recombinant human HSL expressed in baculovirus infected sf9 insect cells using PNPB as substrate after 5 mins by spectrophotometric analysis
T2 sequence (Q05469 whole entry): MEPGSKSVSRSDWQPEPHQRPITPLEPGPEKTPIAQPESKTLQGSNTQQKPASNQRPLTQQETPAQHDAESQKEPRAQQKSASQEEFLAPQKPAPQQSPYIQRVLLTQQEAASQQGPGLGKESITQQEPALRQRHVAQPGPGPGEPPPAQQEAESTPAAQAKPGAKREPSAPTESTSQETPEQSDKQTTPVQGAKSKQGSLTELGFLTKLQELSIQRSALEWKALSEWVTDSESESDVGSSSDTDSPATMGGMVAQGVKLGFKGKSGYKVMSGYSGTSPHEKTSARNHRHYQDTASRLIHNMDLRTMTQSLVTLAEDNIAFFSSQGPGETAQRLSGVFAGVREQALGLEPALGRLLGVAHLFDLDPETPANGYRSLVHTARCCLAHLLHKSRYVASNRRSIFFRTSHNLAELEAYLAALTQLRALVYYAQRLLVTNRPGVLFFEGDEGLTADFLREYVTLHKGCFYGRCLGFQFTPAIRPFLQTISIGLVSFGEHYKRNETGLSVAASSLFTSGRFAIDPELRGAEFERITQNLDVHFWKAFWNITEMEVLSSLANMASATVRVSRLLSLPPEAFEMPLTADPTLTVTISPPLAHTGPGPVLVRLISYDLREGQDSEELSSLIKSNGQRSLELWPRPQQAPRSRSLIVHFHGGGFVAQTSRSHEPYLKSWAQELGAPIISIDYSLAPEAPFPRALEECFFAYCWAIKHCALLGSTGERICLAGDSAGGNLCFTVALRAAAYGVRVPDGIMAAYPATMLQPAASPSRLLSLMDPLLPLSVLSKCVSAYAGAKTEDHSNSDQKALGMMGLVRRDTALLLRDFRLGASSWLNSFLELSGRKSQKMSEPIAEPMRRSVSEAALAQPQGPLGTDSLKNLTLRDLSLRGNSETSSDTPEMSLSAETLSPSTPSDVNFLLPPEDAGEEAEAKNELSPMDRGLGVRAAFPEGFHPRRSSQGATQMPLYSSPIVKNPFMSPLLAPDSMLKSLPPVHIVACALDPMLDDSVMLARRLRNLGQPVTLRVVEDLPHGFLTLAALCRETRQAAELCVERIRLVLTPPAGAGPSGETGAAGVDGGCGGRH

[10] = Effective permeability of the compound in prisma HT buffer at 10 mM at pH 5 after 4 hrs by PAMPA; format: physicochemical; conditions: read-out: Peff
Method in brief: (§3)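 PAMPA: filter coated with GIT-0 lipid. 10 mM DMSO stock diluted into Prisma HT buffer to give 5 µM donor solution (0.05% DMSO) at pH 5.0 or 7.4. Acceptor sink buffer used. Incubated 4 h at 25°C. Both compartments quantified by LC-MS/MS to derive the permeability coefficient.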

[11] = Effective permeability of the compound in prisma HT buffer at 10 mM at pH 7.4 after 4 hrs by PAMPA; format: physicochemical; conditions: read-out: Peff; method in brief: as §3
[12] = Cmax in rat at 3 mg/kg, po by LC-MS/MS analysis; format: ADME, organism-based; parameters: dose 3 mg/kg, route oral; conditions: in vivo
[13] = AUC (0 to 7 hrs) in rat at 3 mg/kg, po by LC-MS/MS analysis; format: ADME, organism-based; parameters: time < 7 hr, dose 3 mg/kg, route oral; conditions: in vivo
Rattus norvegicus [14] = assay: Antilipolytic activity in Wistar rat assessed as reduction in plasma glycerol AUC (0 to 7 hrs) at 1 mg/kg, po by spectrophotometric analysis relative to control; format: functional; parameters: scale not given: the % may be the effect or the level left; method in brief: as §2

| Compound | IC50 (Hormone-sensitive lipase [1]) [nM] | inhibition [6] [%] | inhibition [7] [%] | further results |
| --- | --- | --- | --- | --- |
| OB(O)c1ccccc1CN1CCC(Oc2ccc(C(F)(F)F)cn2)CC1 | 1400 | – | – | – |
| O=C(Nc1ccc(Cl)cc1B(O)O)c1ccc(Oc2ccc(C(F)(F)F)cc2)nc1 | 110 | – | – | logD at 0.5 h, 200 µM [2]: 4.3; solubility at 4 h [3]: 1.8 µg/mL (≈ 4.12 µM); solubility at 4 h [4]: 1.5 µg/mL (≈ 3.44 µM); solubility at 4 h [5]: 12 µg/mL (≈ 27.5 µM) |
| O=C(Nc1ccccc1B(O)O)c1ccc(Oc2ccc(C(F)(F)F)cn2)cc1 | 470 | – | – | logD at 0.5 h, 200 µM [2]: 3.2 |
| O=C(Cc1ccccc1B(O)O)N1CCC(Oc2ccc(C(F)(F)F)cn2)CC1 | 80 | 7 | 46 | – |
| O=C(CCc1ccccc1B(O)O)N1CCC(Oc2ccc(C(F)(F)F)cn2)CC1 | 1400 | – | – | – |
| O=C(Cc1ccc(Cl)cc1B(O)O)N1CCC(Oc2ccc(C(F)(F)F)cn2)CC1 | 24 | 8 | 5 | – |
| O=C(C(O)c1ccccc1B(O)O)N1CCC(Oc2ccc(C(F)(F)F)cn2)CC1 (configuration not stated) | 280 | -4 | 4 | – |
| O=C(Cc1ccccc1B(O)O)N1CCC(Oc2ccc(C(F)(F)F)nc2)CC1 | 180 | 6 | 62 | – |
| COc1ccc(CC(=O)N2CCC(Oc3ccc(C(F)(F)F)cn3)CC2)c(B(O)O)c1 | 45 | 9 | -4 | – |
| O=C(Nc1ccccc1B(O)O)c1ccc(Oc2ccc(C(F)(F)F)cn2)cn1 | 1100 | – | – | – |
| O=C(Oc1ccc(Oc2ccc(C(F)(F)F)cn2)cc1)N1CCC(O)CC1 | – | – | – | Activity (Rattus norvegicus [8]): Active |
| CN(C)C(=O)c1ccc(OC2CCN(C(=O)Cc3ccccc3B(O)O)CC2)nc1 | – | – | – | IC50 (Hormone-sensitive lipase [9]): > 5000 nM |
| O=C(Cc1ccc(F)cc1B(O)O)N1CCC(Oc2ccc(C(F)(F)F)cn2)CC1 | – | 7 | 2 | Papp at 4 h, 10000 µM [10]: > 50 ×10⁻⁶ cm/s; Papp at 4 h, 10000 µM [11]: > 50 ×10⁻⁶ cm/s; logD at 0.5 h, 200 µM [2]: 3.7; solubility at 4 h [3]: 190 µg/mL (≈ 446 µM); solubility at 4 h [4]: 84 µg/mL (≈ 197 µM); solubility at 4 h [5]: 99 µg/mL (≈ 232 µM); Cmax [12]: 650 ng/mL; AUC(0-t) at 7 h [13]: 3180 ng·h/mL; Activity (Rattus norvegicus [14]): 22% |
| O=C(Cc1ccccc1B(O)O)N1CCC(Oc2ccc(C(F)(F)F)cc2)CC1 | 130 | 9 | 72 | – |
| O=C(Cc1ccccc1B(O)O)N1CCC(COc2ccc(C(F)(F)F)cn2)CC1 | 260 | – | – | – |
